This note sets out measurements from PubChem BioAssay.

The source made the active and inactive calls.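 The calls were made as follows, unless noted: active = viability at or below 10% of carrier control in both of two separate runs; inconclusive = viability at or below 10% in only one of the two runs; inactive = the rest.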

The nature of assay [1]: Her2 expression decrease, cell viability multiplex – SKBR3 breast tumor cells, AlphaScreen, ATP viability, primary screen (AID 461;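 active = Her2 level under about 52% in both replicate screens, with viability over 70% of control, limit read from the data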;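 as to Her2 level: lower value means less Her2 protein in the cells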;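 as to viability: percent of carrier control wells set as 100% viability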). To be noted: SKBR3 Her2 protein level, 18-24 h, measured here: SKBR3 viability, ATP luminescence, at 10 µM.
Assay [2] has as its target Receptor tyrosine-protein kinase erbB-2 (Homo sapiens) (UniProt P04626). The assay is described as above. Particulars: 18-24 h, at 10 µM, stronger effect = lower value.
The nature of assay [3]: reduced viability of SK-BR-3 breast cancer cells – cell-based, 24 h, human, pilot screen (AID 572).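 Also: compound exposure lasted between 18 and 24 h rather than exactly 24 h; 100% = carrier-treated control wells.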 Particulars: SK-BR-3 viability, CellTiter-Glo luminescence, at 10 µM, stronger effect = lower value. A general note: Cellular ATP, detected with luciferase, serves as a proxy for viable cell number.
Assay [4] is described as follows: HUVEC growth inhibition – cell-based, human, primary screen (AID 575;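 active = viability at or below 30% in both replicate assays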;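 also: 100% = median of untreated cell wells with 0.1% DMSO on each plate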). Particulars: HUVEC proliferation, CellTiter-Glo luminescence, 72 h; at 10 µM; stronger effect = lower value. In short, it runs like this:
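Test system: HUVEC primary cells. Quantity: 1250 endothelial cells in each well. Dosing: single-point 10 µM, DMSO 0.1% final. Incubation: 72 h treatment at 37 °C. Measured by: CTG luminescence. Control set: DMSO cell controls and MePR drug controls. Plate: collagen-coated 384-well format.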

Assay [5] is described as follows: H69AR cell proliferation blockers – human, duplicate replicates, primary screen (AID 580;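 active = viability at or under a set limit in both replicates, limit being median viability minus 3 SD, cut at about 48% in these data, passing the limit was not always enough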;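 also: 100% = mean luminescence of untreated wells and 0% = no signal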). To be noted: H69AR lung tumor cells viability, ATP luminescence, 72 h; at 10 µM; stronger effect = lower value.
The nature of assay [6]: MRP1 drug-resistance reversers in H69AR cells – cell-based, doxorubicin co-treatment, pilot screen (AID 601;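 active = viability loss from added drug above about 55%, and viability with drug at most 40%, in both replicates, limit read from the data, passing the limit was not always enough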). Particulars: CellTiter-Glo, 72 h, at 10 µM; for differential viability (reversal): stronger effect = higher value.
A short description of assay [7]: yeast transport mutant growth inhibition pilot in 384-well plates, post-Golgi transport modulator project (AID 636; in the data active = inhibition above about 31%). Particulars: absorbance 615 nm, about 18 h, stronger effect = higher value.
Assay [8] in a line: growth suppression of yeast trafficking mutant, preliminary HTS, modulators of trafficking downstream of Golgi apparatus project, 1536-format plate, OD 615 nm (AID 637; in the data active = inhibition above about 30%). Particulars: yeast transport mutant growth, absorbance 615 nm, 18 h; stronger effect = higher value.
Setting [9] is: H69AR cells + 2 uM doxorubicin, measured here: viability with 2 uM doxorubicin, stronger effect = lower value.
The mark [10] stands for this setting: H69AR cells, compound alone cytotoxicity.

Chain of Receptor tyrosine-protein kinase erbB-2 (Homo sapiens) (P04626 whole entry, looked up): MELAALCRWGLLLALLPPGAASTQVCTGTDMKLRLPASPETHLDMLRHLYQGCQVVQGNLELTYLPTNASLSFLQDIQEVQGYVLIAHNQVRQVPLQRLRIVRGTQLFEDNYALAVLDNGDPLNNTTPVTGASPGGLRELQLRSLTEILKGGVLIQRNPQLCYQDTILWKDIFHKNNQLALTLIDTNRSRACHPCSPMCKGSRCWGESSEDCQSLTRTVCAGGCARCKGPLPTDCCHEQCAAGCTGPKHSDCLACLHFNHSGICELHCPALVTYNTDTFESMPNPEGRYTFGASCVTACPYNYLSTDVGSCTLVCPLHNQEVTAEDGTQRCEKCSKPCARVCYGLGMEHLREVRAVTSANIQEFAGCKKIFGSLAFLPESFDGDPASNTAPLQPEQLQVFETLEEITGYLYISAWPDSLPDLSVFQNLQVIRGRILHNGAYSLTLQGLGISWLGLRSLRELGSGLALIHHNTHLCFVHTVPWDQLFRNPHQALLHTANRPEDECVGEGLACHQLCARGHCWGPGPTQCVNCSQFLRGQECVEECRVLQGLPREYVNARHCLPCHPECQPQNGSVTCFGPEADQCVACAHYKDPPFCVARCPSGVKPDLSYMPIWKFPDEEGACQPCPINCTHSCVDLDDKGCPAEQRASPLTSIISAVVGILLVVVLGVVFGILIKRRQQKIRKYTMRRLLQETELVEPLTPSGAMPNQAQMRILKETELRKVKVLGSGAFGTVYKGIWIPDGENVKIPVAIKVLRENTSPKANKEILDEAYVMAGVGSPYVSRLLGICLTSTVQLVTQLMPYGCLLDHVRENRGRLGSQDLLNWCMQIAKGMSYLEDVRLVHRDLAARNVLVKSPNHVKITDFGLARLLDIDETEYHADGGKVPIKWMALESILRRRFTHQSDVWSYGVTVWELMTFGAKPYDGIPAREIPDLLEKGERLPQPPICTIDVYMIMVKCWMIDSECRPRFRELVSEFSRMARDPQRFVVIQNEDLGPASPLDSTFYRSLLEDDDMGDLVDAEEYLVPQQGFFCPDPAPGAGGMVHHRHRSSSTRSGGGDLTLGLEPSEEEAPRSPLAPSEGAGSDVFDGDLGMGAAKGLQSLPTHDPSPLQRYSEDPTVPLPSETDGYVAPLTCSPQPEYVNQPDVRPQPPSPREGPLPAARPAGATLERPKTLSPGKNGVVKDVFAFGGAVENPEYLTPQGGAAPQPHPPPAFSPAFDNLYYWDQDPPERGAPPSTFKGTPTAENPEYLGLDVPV

For `Cn1c(SCc2ccccc2)nnc1C1CCCNC1` (stereo not given), the viability (commonly a read-out of living cells in per cent, often relative to untreated cells) in assay [1] was 112%; in assay [3], 112% (inactive); in assay [4], 103% (inactive); in assay [5] it was 90.8% (inactive); in assay [6] (setting [9]) it was 94.8%; in assay [6] (setting [10]) it was 90.8%. The Her2 level in assay [2] was 106% (inactive). Besides, the differential viability (reversal) in assay [6] (H69AR cells + 2 uM doxorubicin) was -4.07% (inactive). Besides, the figures for the inhibition in assay [7] and in assay [8] were 0% (inactive) and 0.17% (inactive), respectively.

As to `Cc1cc2c(cc(C(=O)OCC(=O)NCc3cccs3)n2C(C)C)o1`, the viability in assay [1] is 83%; in assay [3] it was 83% (inactive); in assay [4], 37.3% (inactive); in assay [5], 21.7% (active); in assay [6] (setting [9]), 52.1%; in assay [6] (setting [10]), 21.7%. The Her2 level in assay [2] is 63.5% (inactive). The differential viability (reversal) in assay [6] (H69AR cells + 2 uM doxorubicin) is -30.4% (inactive). The inhibition (in general, the change of the read-out against control, counted positive when it falls) is -6% (inactive) in assay [7] and 5.9% (inactive) in assay [8].

Turning to `CCNCc1cc2cc(C)ccc2[nH]c1=O`, the viability in assay [1] was 106%; in assay [3], 106% (inactive); in assay [4], 80.6% (inactive); in assay [5] it was 82.7% (inactive); in assay [6] (setting [9]), 90.6%; in assay [6] (setting [10]), 82.7%. The Her2 level in assay [2] is 99% (inactive). The differential viability (reversal) in assay [6] (H69AR cells + 2 uM doxorubicin) is -7.93% (inactive). The values for the inhibition in assay [7] and in assay [8] were -8.78% (inactive) and -7% (inactive), respectively.

Turning to `O=C(NCCSCc1ccco1)Nc1cccc(Cl)c1`, the viability in assay [1] was 83.5%; in assay [3] it was 83.5% (inactive); in assay [4] it was 63.6% (inactive); in assay [5], 86.3% (inactive); in assay [6] (setting [9]), 84.2%; in assay [6] (setting [10]), 86.3%. Further, in assay [2], the Her2 level was 95% (inactive). Besides, the differential viability (reversal) in assay [6] (H69AR cells + 2 uM doxorubicin) was 2.05% (inactive). Also, the inhibition is -5.33% (inactive) in assay [7] and -3.97% (inactive) in assay [8].

Take `Cc1cc2ccccc2n1CCNC(=O)c1ccc(S(=O)(=O)N2CCOCC2)cc1`: the viability is 95.5% in assay [1]; 95.5% (inactive) in assay [3]; 85% (inactive) in assay [4]; 93% (inactive) in assay [5]; 97.8% in assay [6] (setting [9]); 93% in assay [6] (setting [10]). Moreover, in assay [2], the Her2 level is 90% (inactive). In addition, the differential viability (reversal) in assay [6] (H69AR cells + 2 uM doxorubicin) is -4.87% (inactive). Besides, the inhibition in assay [7] is -7.57% (inactive); in assay [8], 1.75% (inactive).

Regarding `Cn1c(SCC(=O)c2ccc(-c3ccccc3)cc2)nnc1-c1ccco1`, the viability in assay [1] is 120%; in assay [3], 120% (inactive); in assay [4], 93.7% (inactive); in assay [5], 88.1% (inactive); in assay [6] (setting [9]), 91.1%; in assay [6] (setting [10]), 88.1%. Moreover, the Her2 level in assay [2] was 93.5% (inactive). Also, in assay [6] (H69AR cells + 2 uM doxorubicin), the differential viability (reversal) is -2.98% (inactive). Further, the values for the inhibition in assay [7] and in assay [8] were -5.6% (inactive) and 9.68% (inactive), respectively.

In the case of `N#CC(C(=O)Nc1ccc(Cl)c(Cl)c1)=C1Nc2ccccc2N1`, the viability is 90.5% in assay [1]; 90.5% (inactive) in assay [3]; 36% (inactive) in assay [4]; 13.5% (active) in assay [5]; 24.3% in assay [6] (setting [9]); 13.5% in assay [6] (setting [10]). Further, in assay [2], the Her2 level is 72.5% (inactive). Also, the differential viability (reversal) in assay [6] (H69AR cells + 2 uM doxorubicin) was -10.8% (inactive). The inhibition in assay [7] is -0.66% (inactive); in assay [8] it was -1.61% (inactive).

`COc1ccc(C2(C(=O)Nc3c(C)n(C)n(-c4ccccc4)c3=O)CCCC2)cc1OC`: the viability in assay [1] is 94%; in assay [3] it was 94% (inactive); in assay [4], 98.5% (inactive); in assay [5], 106% (inactive); in assay [6] (setting [9]) it was 84.1%; in assay [6] (setting [10]), 106%. Besides, the Her2 level in assay [2] was 91.5% (inactive). In addition, the differential viability (reversal) in assay [6] (H69AR cells + 2 uM doxorubicin) was 21.9% (inactive). For the same compound, the inhibition in assay [7] was -2.4% (inactive); in assay [8], 1.43% (inactive).

Consider `CCOC(=O)C1CCCN(Cc2nc(N)nc(Nc3ccccc3)n2)C1` (stereo not given), for which the viability was 100% in assay [1]; 100% (inactive) in assay [3]; 92.8% (inactive) in assay [4]; 91.1% (inactive) in assay [5]; 85.5% in assay [6] (setting [9]); 91.1% in assay [6] (setting [10]). For the same compound, the Her2 level in assay [2] was 87% (inactive). Besides, in assay [6] (H69AR cells + 2 uM doxorubicin), the differential viability (reversal) was 5.62% (inactive). The inhibition is 1.05% (inactive) in assay [7] and 0.32% (inactive) in assay [8].

For `O=C1CN(C(=O)COC(=O)C23CC4CC(CC(O)(C4)C2)C3)c2ccccc2N1`, the viability is 115% in assay [1]; 115% (inactive) in assay [3]; 104% (inactive) in assay [4]; 96.6% (inactive) in assay [5]; 86.1% in assay [6] (setting [9]); 96.6% in assay [6] (setting [10]). The Her2 level in assay [2] is 85.5% (inactive). Also, the differential viability (reversal) in assay [6] (H69AR cells + 2 uM doxorubicin) is 10.6% (inactive). Also, the figures for the inhibition in assay [7] and in assay [8] were -7.97% (inactive) and 3.65% (inactive), respectively.

For `O=c1c[n+]([O-])c2ccccc2n1OCc1ccccn1`, the viability in assay [1] was 94%; in assay [3], 94% (inactive); in assay [4], 94.7% (inactive); in assay [5], 105% (inactive); in assay [6] (setting [9]) it was 92.7%; in assay [6] (setting [10]), 105%. Further, in assay [2], the Her2 level was 89.5% (inactive). The differential viability (reversal) in assay [6] (H69AR cells + 2 uM doxorubicin) was 12.1% (inactive). The results for the inhibition in assay [7] and in assay [8] were -2.11% (inactive) and -4.29% (inactive), respectively.

Take `CCOC(=O)C1CCN(C(=O)Nc2ccc3snnc3c2)CC1`: the viability in assay [1] is 96.5%; in assay [3], 96.5% (inactive); in assay [4], 92.2% (inactive); in assay [5] it was 94.9% (inactive); in assay [6] (setting [9]), 89%; in assay [6] (setting [10]), 94.9%. Also, the Her2 level in assay [2] was 88.5% (inactive). The differential viability (reversal) in assay [6] (H69AR cells + 2 uM doxorubicin) was 5.87% (inactive). Moreover, the inhibition in assay [7] was -6.08% (inactive); in assay [8], -0.67% (inactive).

With `COC(=O)c1[nH]c2ccccc2c1NS(=O)(=O)c1ccc(OC)cc1OC`, the viability in assay [1] was 88.5%; in assay [3], 88.5% (inactive); in assay [4] it was 96.8% (inactive); in assay [5], 84% (inactive); in assay [6] (setting [9]), 99.4%; in assay [6] (setting [10]), 84%. In assay [2], the Her2 level is 82% (inactive). Also, in assay [6] (H69AR cells + 2 uM doxorubicin), the differential viability (reversal) was -15.4% (inactive). Also, the figures for the inhibition in assay [7] and in assay [8] were -5.26% (inactive) and -3.82% (inactive), respectively.

As to `CCOC(=O)N1CCC(N2C(=O)c3ccccc3C2Nc2cccnc2)CC1` (stereo not given), the viability in assay [1] is 91.5%; in assay [3] it was 91.5% (inactive); in assay [4], 112% (inactive); in assay [5], 85.7% (inactive); in assay [6] (setting [9]), 85.6%; in assay [6] (setting [10]), 85.7%. In assay [2], the Her2 level is 104% (inactive). Moreover, in assay [6] (H69AR cells + 2 uM doxorubicin), the differential viability (reversal) was 0.11% (inactive). For the same compound, the figures for the inhibition in assay [7] and in assay [8] were -2.05% (inactive) and -3% (inactive), respectively.

As to `CCOC(=O)CN1C2=NCCN2c2ccccc21`, the viability was 89.5% in assay [1]; 89.5% (inactive) in assay [3]; 96.1% (inactive) in assay [4]; 99% (inactive) in assay [5]; 88.1% in assay [6] (setting [9]); 99% in assay [6] (setting [10]). Besides, the Her2 level in assay [2] was 82% (inactive). The differential viability (reversal) in assay [6] (H69AR cells + 2 uM doxorubicin) is 10.9% (inactive). Besides, the inhibition is -2.63% (inactive) in assay [7] and -4% (inactive) in assay [8].
